Each compound was assayed on BJeLR fibroblasts viability, alamar blue fluorescence, 48 h (assay: BJeLR fibroblast killing, alamar blue viability – cell-based, alamar blue fluorescence, 48 h, powder samples, dose response (AID 2608)).
Outline: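 Assay system: HRASV12-transformed BJ fibroblasts / Amount: 1000 cells per well / Compound dosing: 2-fold series, 0.01 to 5.33 µg/mL final / Buffer or medium: DMEM/M199 growth medium supplemented with FBS / Technique: alamar blue fluorescence, excitation 544 nm, emission 590 nm / Times: 48 h exposure, 37 °C, 5% CO2, ~16 h alamar blue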
For `COC(=O)[C@@H]1Cc2c([nH]c3ccccc23)C(C)(C)N1C(=O)CCl`, the EC50 was 475 nM.
Work on `COc1ccc(N(C(=O)CCl)C(C(=O)NCCc2ccccc2)c2cccs2)cc1Cl` (centres undefined) yielded an EC50 of 26 nM.
`COc1cccc(N(C(=O)CCl)C(C(=O)NCCc2ccccc2)c2cccs2)c1` (centres undefined) gave an EC50 of 168 nM.
`COc1ccc(C(C(=O)NC2CCCCC2)N(C(=O)CCl)c2ccc(C)cc2)cc1` (centres undefined) gave an EC50 of 161 nM.
`CCOc1ccc(Nc2nc(N)nc(CCl)n2)cc1` showed an EC50 of 226 nM.
`Cc1ccc(C2CC(c3cccs3)=NN2C(=O)CCl)cc1` (centres undefined) gave an EC50 of 776 nM.
Compound `COc1ccc(C(C(=O)NC2CCCCC2)N(C(=O)CCl)c2cccc(Cl)c2)cc1` (centres undefined) has an EC50 of 171 nM.
`Nc1nc(CCl)nc(Nc2ccc3ccccc3c2)n1` was tested, and the EC50 was 85 nM.
`C=CCOc1ccccc1CN(C(=O)CCl)c1ccc2c(c1)OCO2` showed an EC50 of 855 nM.
`Cc1ccc(N(C(=O)CCl)C(C(=O)NC2CCCCC2)c2cccnc2)cc1C` (centres undefined) gave an EC50 of 160 nM.
With `COc1ccc(N(C(=O)CCl)C(C(=O)NCCc2ccccc2)c2cccs2)cc1` (centres undefined) the EC50 was 217 nM.
In the case of `O=C(CCl)N=c1sccn1Cc1ccccc1Cl`, the EC50 is reported as 149 nM.
Compound `CCCCCCCN(C(=O)CCl)c1cccc(C)c1` has an EC50 of 119 nM.
For `COc1ccc(CN(CCC(c2ccccc2)c2ccc(OC(C)C)cc2)C(=O)CCl)cc1OC` (centres undefined), the EC50 was 642 nM.
